Experimental data reported in ChEMBL document CHEMBL1122513, “Synthesis and antiviral activity of carbocyclic analogues of 2'-deoxyribofuranosides of 2-amino-6-substituted-purines and of 2-amino-6-substituted-8-azapurines” (J Med Chem, 1984).
In brackets after ≈: the same amount, converted by molar mass. Several values for one entry are separate records, joined by “and”; a condition that tells them apart may be missing. Equal values may be shown once.

Key:
L1210 [1] = assay: Antineoplastic activity of compound in mice inoculated with 10e 5 L1210 leukemia cells was measured as weight change after ip administration of 200 mg/kg; assay type: functional, Mus musculus; settings: route intraperitoneal
Method in brief: (§1)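 Mice received 10⁵ L1210 leukemia cells ip on day 0, then compound ip as a solution or suspension q.d. days 1-9, following NCI protocols. Weight-change difference is the mean weight change of treated mice minus that of untreated leukemic controls, both measured on day 5.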

Human alphaherpesvirus 2 [2] = assay: In vitro antiviral activity in secondary cultures of rabbit kidney cells infected with HSV type 2 strain MS; assay type: functional
Method in brief: (§2)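 Scored as a virus rating (VR) from inhibition of CPE caused by HSV-1 strain 377 or HSV-2 strain MS in secondary rabbit kidney cultures or Vero cells. VR ≥1.0 means definite activity, 0.5-0.9 marginal to moderate, and <0.5 usually none. Ranges are pooled from several tests.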

Human alphaherpesvirus 1 [3] = assay: In vitro antiviral activity in secondary cultures of rabbit kidney cells infected with HSV type 1 strain 377; assay type: functional; method in brief: as §2
Human alphaherpesvirus 2 [4] = assay: Concentration required to inhibit HSV type 2 strain MS induced cytopathogenic affects by 50%; assay type: functional
Method in brief: (§3)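 Inhibition of cytopathogenic effect caused by HSV-1 strain 377 or HSV-2 strain MS, replicating in secondary rabbit kidney cell cultures or in Vero cells. MIC₅₀ is the concentration giving 50% inhibition of virus-induced CPE. Ranges are pooled from several tests in either host cell type.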

Human alphaherpesvirus 1 [5] = assay: Concentration required to inhibit HSV type 1 strain 377 induced cytopathogenic affects by 50%; assay type: functional; method in brief: as §3
L1210 [6] = assay: Antineoplastic activity of compound in mice inoculated with 10e 5 L1210 leukemia cells was measured as weight change after ip administration of 100 mg/kg; assay type: functional, Mus musculus; settings: route intraperitoneal; method in brief: as §1
Mus musculus [7] = assay: Antineoplastic activity of compound in mice inoculated with 10e 5 L1210 leukemia cells was measured as T/C after ip administration of 200 mg/kg; assay type: functional; settings: route intraperitoneal
Method in brief: (§4)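 L1210 leukemia, 10⁵ cells inoculated intraperitoneally into mice on day 0, following NCI protocols. Compound given intraperitoneally as a solution or suspension once daily on days 1-9. T/C % compares lifespan of treated mice with untreated leukemic control mice.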

[8] = Compound was evaluated for cytotoxicity to KB cells (derived from human epidermoid carcinoma); assay type: cell-based; settings: read-out: ED50 (the source's name)
Method in brief: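 KB cells grown in culture and tested under the National Cancer Institute cytotoxicity protocol. The value is reported as ED50 in mcg/mL.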

Mus musculus [9] = assay: Antineoplastic activity of compound in mice inoculated with 10e 5 L1210 leukemia cells was measured as T/C after ip administration of 100 mg/kg; assay type: functional; settings: route intraperitoneal; method in brief: as §4
Mus musculus [10] = assay: Antineoplastic activity of compound in mice inoculated with 10e 5 L1210 leukemia cells was measured as T/C after ip administration of 100 […]; assay type: functional; method in brief: as §4
L1210 [11] = assay: Antineoplastic activity of compound in mice inoculated with 10e 5 L1210 leukemia cells was measured as weight change after ip administration of 200 […]; assay type: functional, Mus musculus; method in brief: as §1
Mus musculus [12] = assay: Antineoplastic activity of compound in mice inoculated with 10e 5 L1210 leukemia cells was measured as T/C after ip administration of 25 […]; assay type: functional; method in brief: as §4
L1210 [13] = assay: Antineoplastic activity of compound in mice inoculated with 10e 5 L1210 leukemia cells was measured as weight change after ip administration of 100 […]; assay type: functional, Mus musculus; method in brief: as §1
L1210 [14] = assay: Antineoplastic activity of compound in mice inoculated with 10e 5 L1210 leukemia cells was measured as weight change after ip administration of 50 […]; assay type: functional, Mus musculus; method in brief: as §1
L1210 [15] = assay: Antineoplastic activity of compound in mice inoculated with 10e 5 L1210 leukemia cells was measured as weight change after ip administration of 25 […]; assay type: functional, Mus musculus; method in brief: as §1
Mus musculus [16] = assay: Antineoplastic activity of compound in mice inoculated with 10e 5 L1210 leukemia cells was measured as T/C after ip administration of 200 […]; assay type: functional; method in brief: as §4
Mus musculus [17] = assay: Antineoplastic activity of compound in mice inoculated with 10e 5 L1210 leukemia cells was measured as T/C after ip administration of 50 […]; assay type: functional; method in brief: as §4
Vaccinia virus = assay: In vitro for antiviral activity in secondary cultures of rabbit kidney cells infected with vaccinia virus; assay type: functional, Orthopoxvirus vaccinia
Human alphaherpesvirus 1 [18] = assay: In vitro antiviral activity in secondary cultures of rabbit kidney cells infected with HSV type 1 strain HF; assay type: functional
Human alphaherpesvirus 1 [19] = assay: Concentration required to inhibit HSV type 1 strain HF induced cytopathogenic affects by 50%; assay type: functional
Human alphaherpesvirus 1 [20] = assay: Concentration required to inhibit HSV type 1 strain 377 induced cytopathogenic affects by 50%; 6.4-9.8; assay type: functional; method in brief: as §3
Human alphaherpesvirus 2 [21] = assay: Concentration required to inhibit HSV type 2 strain MS induced cytopathogenic affects by 50%; 6.4-30; assay type: functional; method in brief: as §3
Human alphaherpesvirus 1 [22] = assay: In vitro antiviral activity in secondary cultures of rabbit kidney cells against HSV type 1 strain 377; 2.5-3.1; assay type: functional; method in brief: as §2
Human alphaherpesvirus 2 [23] = assay: In vitro antiviral activity in secondary cultures of rabbit kidney cells against HSV type 2 strain MS; 1.6-2.3; assay type: functional; method in brief: as §2
Human alphaherpesvirus 1 [24] = assay: In vitro antiviral activity in secondary cultures of rabbit kidney cells against HSV type 1 strain 377; assay type: functional; method in brief: as §2
Mus musculus [25] = assay: Antineoplastic activity of compound in mice inoculated with 10e 5 L1210 leukemia cells was measured as T/C after ip administration of 50 mg/kg; assay type: functional; settings: route intraperitoneal; method in brief: as §4
L1210 [26] = assay: Antineoplastic activity of compound in mice inoculated with 10e 5 L1210 leukemia cells was measured as weight change after ip administration of 50 mg/kg; assay type: functional, Mus musculus; settings: route intraperitoneal; method in brief: as §1
[27] = Human alphaherpesvirus 1, read-out: MIC50

SMILES | Virus rating (Human alphaherpesvirus 2 [2]) | Virus rating (Human alphaherpesvirus 1 [3]) | MIC50 (Human alphaherpesvirus 2 [4]) [µg/mL] | MIC50 (Human alphaherpesvirus 1 [5]; [27]) [µg/mL] | CC50 [8] [µg/mL] | T/C (Mus musculus [10]) [%] | Weight change (L1210 [13]) [g] | further results
Nc1nc(N)c2nnn(C3CC(O)C(CO)C3)c2n1 (stereo unspecified) | 2.3 | 4 and 4.4 | 10 (≈ 37.7 µM) | < 3.2 | > 100 |  |  | Weight change (L1210 [1]): -1.1 g; MIC50 (Human alphaherpesvirus 1 [5]): 2 µg/mL (≈ 7.54 µM); Weight change (L1210 [6]): -0.7 g; T/C (Mus musculus [7]): 92%; T/C (Mus musculus [9]): 96%
Nc1nc(Cl)c2nnn(C3CC(O)C(CO)C3)c2n1 (stereo unspecified) | 1.9 | 5 and 4.5 | 23 (≈ 80.8 µM) | < 1 | 10 (≈ 35.1 µM) | 100 | -3.4 | Weight change (L1210 [11]): -4.4 g; T/C (Mus musculus [12]): 118%; Weight change (L1210 [14]): -1.5 g; Weight change (L1210 [15]): -1 g; MIC50 (Human alphaherpesvirus 1 [5]): 1.6 µg/mL (≈ 5.62 µM); T/C (Mus musculus [16]): 78%; T/C (Mus musculus [17]): 105%
Nc1nc(O)c2ncn([C@@H]3C[C@H](CO)[C@@H](O)C3)c2n1 | 3.7 | >=4.6 | 0.8 (≈ 3.02 µM) | < 0.3 | 95 (≈ 358 µM) | 96 | -3.7 | 
Nc1nc(O)c2nnn(C3CC(O)C(CO)C3)c2n1 (stereo unspecified) | 2.1 | 4.2 | 6.9 (≈ 25.9 µM) | 0.6 (≈ 2.25 µM) | > 100 | 100 | -2.4 | Weight change (L1210 [11]): -3.2 g; T/C (Mus musculus [16]): 104%
Nc1nc(S)c2ncn(C3CC(O)C(CO)C3)c2n1 (stereo unspecified) | 1.7 | 4.9 | 32 (≈ 114 µM) | < 3.2 | > 100 | 91 | -0.2 | Weight change (L1210 [11]): 0.5 g; T/C (Mus musculus [16]): 108%
Nc1ccn([C@@H]2C[C@H](CO)[C@@H](O)[C@H]2O)c(=O)n1 (stereo in doubt; form 2) | 3.2 |  | 2.4 (≈ 9.95 µM) |  |  |  |  | Virus rating (Vaccinia virus): 0.9; Virus rating (Human alphaherpesvirus 1 [18]): 0.8; MIC50 (Human alphaherpesvirus 1 [19]): 68 µg/mL (≈ 282 µM)
Nc1ncnc2c1ncn2[C@@H]1O[C@H](CO)[C@@H](O)[C@@H]1O [VIDARABINE] |  |  |  |  |  |  |  | MIC50 (Human alphaherpesvirus 1 [20]): 6.4 µg/mL (≈ 23.9 µM); MIC50 (Human alphaherpesvirus 2 [21]): 6.4 µg/mL (≈ 23.9 µM); Virus rating (Human alphaherpesvirus 1 [22]): 2.5; Virus rating (Human alphaherpesvirus 2 [23]): 1.6
Nc1ncnc2c1ncn2[C@@H]1C[C@H](CO)[C@@H](O)[C@@H]1O |  |  |  |  |  |  |  | Virus rating (Vaccinia virus): 1.5 and 1.7; Virus rating (Human alphaherpesvirus 1 [18]): 2.2 and 3.5
OCC1CC(n2nnc3c(O)ncnc32)C(O)C1O (stereo unspecified) |  |  |  |  |  |  |  | Virus rating (Vaccinia virus): 1.2; Virus rating (Human alphaherpesvirus 1 [18]): 1.5; MIC50 (Human alphaherpesvirus 1 [19]; [27]): 298 µg/mL (≈ 1120 µM)
OCC1CC(n2cnc3c(O)ncnc32)C(O)C1O (stereo unspecified) |  |  |  |  |  |  |  | Virus rating (Vaccinia virus): 1.9; Virus rating (Human alphaherpesvirus 1 [18]): 2.1; MIC50 (Human alphaherpesvirus 1 [19]; [27]): 97 µg/mL (≈ 364 µM)
Nc1nc(N)c2ncn(C3CC(O)C(CO)C3)c2n1 (stereo unspecified) | 2.9 | 4.5 | 2.4 (≈ 9.08 µM) | 0.6 (≈ 2.27 µM) | > 100 |  |  | Weight change (L1210 [1]): -5.5 g; Virus rating (Human alphaherpesvirus 1 [24]): 4.7; MIC50 (Human alphaherpesvirus 1 [5]): 0.3 µg/mL (≈ 1.14 µM); T/C (Mus musculus [25]): 104%; Weight change (L1210 [26]): -2.8 g; T/C (Mus musculus [7]): 79%
Cc1cn(C2CC(CO)C(O)C2O)c(=O)[nH]c1=O (stereo unspecified) | 3.2 | 5.4 | 7 (≈ 27.3 µM) | 0.8 (≈ 3.12 µM) |  |  |  | 
Nc1nc(Cl)c2ncn(C3CC(O)C(CO)C3)c2n1 (stereo unspecified) | 2 | 1.9 | 37 (≈ 130 µM) | 8.1 (≈ 28.5 µM) | 62 (≈ 219 µM) | 106 | -1 | Weight change (L1210 [11]): -2.2 g; T/C (Mus musculus [16]): 106%
Nc1ccn([C@@H]2C[C@H](CO)[C@@H](O)[C@H]2O)c(=O)n1 (stereo in doubt; form 1) |  |  |  |  |  |  |  | MIC50 (Human alphaherpesvirus 1 [19]): 93 µg/mL and <32 µg/mL
